Laboratory results taken from ChEMBL document CHEMBL1149785, “Synthesis and biological evaluation of helicid analogues as novel acetylcholinesterase inhibitors” (Eur J Med Chem, 2008).
Activity calls are given as the source filed them. No cut-off for these calls is given here.

Legend:
Acetylcholinesterase = Acetylcholinesterase (Electrophorus electricus, UniProt O42275); assay: Inhibition of Electrophorus electricus AChE by Ellman's method
[1] = molecular target: Cholinesterase (Equus caballus) (UniProt P81908); assay: Inhibition of horse serum BuChE upto 500 uM by Ellman's method
Procedure, shortened: (§1)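 Modified Ellman assay with acetylthiocholine (AChE) or butyrylthiocholine (BuChE) as substrate, from 0.075 M stock solutions, and DTNB from a 0.01 M stock, in phosphate buffer. Enzyme, DTNB and test compound were pre-incubated for 15 min at 37 °C, then substrate was added. Absorbance was read at 412 nm for 1 min. Five concentrations, normally 10^-4 to 10^-9 M, each in triplicate.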

Cholinesterase = Cholinesterase (Equus caballus, UniProt P81908); assay: Inhibition of horse serum BuChE by Ellman's method
[2] = molecular target: 4-aminobutyrate aminotransferase, mitochondrial (Homo sapiens, UniProt P80404); assay: Inhibition of GABA transaminase
[3] = molecular target: Acetylcholinesterase (Electrophorus electricus) (UniProt O42275); assay: Inhibition of Electrophorus electricus AChE upto 500 uM by Ellman's method; procedure, shortened: as §1
Sequence of Acetylcholinesterase (Electrophorus electricus) (O42275 24-633 limits assumed): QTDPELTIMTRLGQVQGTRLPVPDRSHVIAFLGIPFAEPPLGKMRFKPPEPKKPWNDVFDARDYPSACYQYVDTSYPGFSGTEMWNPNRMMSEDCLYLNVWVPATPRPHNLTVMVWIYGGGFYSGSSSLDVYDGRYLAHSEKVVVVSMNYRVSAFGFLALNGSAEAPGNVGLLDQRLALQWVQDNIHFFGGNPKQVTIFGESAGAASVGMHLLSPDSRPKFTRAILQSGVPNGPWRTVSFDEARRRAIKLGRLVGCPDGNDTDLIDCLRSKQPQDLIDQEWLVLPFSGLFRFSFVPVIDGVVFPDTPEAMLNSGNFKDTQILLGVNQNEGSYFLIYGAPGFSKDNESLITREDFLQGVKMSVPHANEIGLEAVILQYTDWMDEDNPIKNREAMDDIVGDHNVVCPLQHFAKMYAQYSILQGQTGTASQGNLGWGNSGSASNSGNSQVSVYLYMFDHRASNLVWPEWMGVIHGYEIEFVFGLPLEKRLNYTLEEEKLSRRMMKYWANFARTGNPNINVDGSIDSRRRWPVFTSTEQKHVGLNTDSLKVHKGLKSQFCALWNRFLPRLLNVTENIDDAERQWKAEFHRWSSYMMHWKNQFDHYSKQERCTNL

Sequence of Cholinesterase (Equus caballus) (P81908 whole entry): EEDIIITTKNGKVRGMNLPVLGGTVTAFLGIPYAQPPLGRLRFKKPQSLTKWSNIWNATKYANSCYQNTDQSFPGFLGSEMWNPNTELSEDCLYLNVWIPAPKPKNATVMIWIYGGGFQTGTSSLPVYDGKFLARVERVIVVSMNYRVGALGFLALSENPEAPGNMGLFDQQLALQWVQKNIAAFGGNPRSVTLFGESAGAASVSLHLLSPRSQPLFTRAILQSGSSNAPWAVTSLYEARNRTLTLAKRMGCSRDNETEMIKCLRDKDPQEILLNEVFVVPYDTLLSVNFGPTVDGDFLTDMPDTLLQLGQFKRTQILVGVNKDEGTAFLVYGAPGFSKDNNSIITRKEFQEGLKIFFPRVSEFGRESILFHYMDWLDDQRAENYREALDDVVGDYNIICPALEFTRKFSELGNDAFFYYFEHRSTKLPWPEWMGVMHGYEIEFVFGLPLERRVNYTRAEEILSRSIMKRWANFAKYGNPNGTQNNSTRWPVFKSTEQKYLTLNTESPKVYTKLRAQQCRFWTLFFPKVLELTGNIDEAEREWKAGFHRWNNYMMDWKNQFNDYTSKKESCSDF
Sequence of Cholinesterase (P81908 whole entry): as above
Sequence of Acetylcholinesterase (O42275 whole entry): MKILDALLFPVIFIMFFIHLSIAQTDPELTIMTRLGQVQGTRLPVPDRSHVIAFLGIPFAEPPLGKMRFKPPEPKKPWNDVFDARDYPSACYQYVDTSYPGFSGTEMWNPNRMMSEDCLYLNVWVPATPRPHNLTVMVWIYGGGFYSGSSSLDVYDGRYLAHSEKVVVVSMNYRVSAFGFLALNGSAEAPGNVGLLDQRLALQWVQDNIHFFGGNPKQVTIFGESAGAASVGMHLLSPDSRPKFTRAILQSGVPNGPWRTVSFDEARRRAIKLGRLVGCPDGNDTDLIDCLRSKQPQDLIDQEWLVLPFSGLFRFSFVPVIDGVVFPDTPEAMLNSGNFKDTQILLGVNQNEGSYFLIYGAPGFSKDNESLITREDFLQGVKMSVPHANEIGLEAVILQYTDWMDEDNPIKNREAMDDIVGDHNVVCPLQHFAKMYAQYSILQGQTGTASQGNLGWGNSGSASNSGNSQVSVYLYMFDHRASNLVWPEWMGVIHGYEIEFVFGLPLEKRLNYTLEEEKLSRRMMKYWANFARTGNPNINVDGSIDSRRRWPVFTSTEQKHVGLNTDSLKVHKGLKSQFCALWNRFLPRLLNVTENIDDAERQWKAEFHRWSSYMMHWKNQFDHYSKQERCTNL
Sequence of 4-aminobutyrate aminotransferase, mitochondrial (P80404 whole entry): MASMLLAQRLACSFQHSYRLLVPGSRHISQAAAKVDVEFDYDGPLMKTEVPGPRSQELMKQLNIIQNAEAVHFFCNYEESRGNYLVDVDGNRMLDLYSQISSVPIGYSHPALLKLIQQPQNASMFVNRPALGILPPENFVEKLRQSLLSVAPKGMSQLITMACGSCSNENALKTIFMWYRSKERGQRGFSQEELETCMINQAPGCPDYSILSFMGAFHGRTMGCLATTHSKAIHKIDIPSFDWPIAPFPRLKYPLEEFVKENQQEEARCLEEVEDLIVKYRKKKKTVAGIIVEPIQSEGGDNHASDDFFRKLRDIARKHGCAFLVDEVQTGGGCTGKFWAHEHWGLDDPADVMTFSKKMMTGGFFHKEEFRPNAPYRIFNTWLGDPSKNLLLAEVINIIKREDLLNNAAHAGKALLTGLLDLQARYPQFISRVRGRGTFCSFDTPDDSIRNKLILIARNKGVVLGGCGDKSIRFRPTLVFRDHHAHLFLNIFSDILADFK

SMILES | IC50 (Acetylcholinesterase) | Activity [1] | further results
CO/N=C\c1ccc(O[C@@H]2O[C@H](COC(C)=O)[C@@H](OC(C)=O)[C@H](OC(C)=O)[C@H]2OC(C)=O)cc1 | 15.1 µM | inactive | –
CC(=O)OC[C@H]1O[C@@H](Oc2ccc(/C=N/NC(N)=O)cc2)[C@H](OC(C)=O)[C@@H](OC(C)=O)[C@@H]1OC(C)=O | 143 µM | inactive | –
CC(=O)OC[C@H]1O[C@@H](Oc2ccc(C=O)cc2)[C@H](OC(C)=O)[C@@H](OC(C)=O)[C@@H]1OC(C)=O | 1.5 µM | inactive | –
NC(=O)N/N=C/c1ccc(O[C@@H]2OC[C@@H](OC(=O)c3ccccc3)[C@@H](OC(=O)c3ccccc3)[C@H]2OC(=O)c2ccccc2)cc1 | 7.07 µM | – | IC50 (Cholinesterase): 48.7 µM
O=Cc1ccc(O)cc1 [4-HYDROXYBENZALDEHYDE] | – | – | IC50 [2]: 33.6 µM
NC(=S)N/N=C/c1ccc(O[C@@H]2O[C@H](CO)[C@@H](O)[C@H](O)[C@H]2O)cc1 | 22.9 µM | inactive | –
CC(=O)OC[C@H]1O[C@@H](Oc2ccc(C=O)cc2)[C@H](OC(C)=O)[C@H](OC(C)=O)[C@@H]1OC(C)=O | – | inactive | Activity [3]: inactive
CO/N=C\c1ccc(O[C@@H]2O[C@H](CO)[C@@H](O)[C@H](O)[C@H]2O)cc1 | 0.49 µM | inactive | Ki (Acetylcholinesterase): 0.13 µM
CC(=O)OC[C@H]1O[C@@H](Oc2ccc(/C=N/O)cc2)[C@H](OC(C)=O)[C@@H](OC(C)=O)[C@@H]1OC(C)=O | – | inactive | –
NC(=O)N/N=C/c1ccc(O[C@@H]2O[C@H](CO)[C@@H](O)[C@H](O)[C@H]2O)cc1 | 121 µM | inactive | –
O=Cc1ccc(O[C@@H]2OC[C@@H](O)[C@@H](O)[C@H]2O)cc1 | 0.2 µM | inactive | Ki (Acetylcholinesterase): 0.51 µM
OC[C@H]1O[C@@H](Oc2ccc(/C=N/O)cc2)[C@H](O)[C@@H](O)[C@@H]1O | – | inactive | –
O=Cc1ccc(O[C@@H]2O[C@H](CO)[C@@H](O)[C@@H](O)[C@H]2O)cc1 | – | inactive | Activity [3]: inactive
NC(=S)N/N=C/c1ccc(O[C@@H]2OC[C@@H](OC(=O)c3ccccc3)[C@@H](OC(=O)c3ccccc3)[C@H]2OC(=O)c2ccccc2)cc1 | 46.4 µM | – | IC50 (Cholinesterase): 71.8 µM
CO/N=C\c1ccc(O[C@@H]2OC[C@@H](OC(=O)c3ccccc3)[C@@H](OC(=O)c3ccccc3)[C@H]2OC(=O)c2ccccc2)cc1 | 3.08 µM | – | IC50 (Cholinesterase): 45.8 µM
O=Cc1ccc(O[C@@H]2O[C@H](CO)[C@@H](O)[C@H](O)[C@H]2O)cc1 | 0.45 µM | inactive | Ki (Acetylcholinesterase): 0.73 µM
CC(=O)OC[C@H]1O[C@@H](O[C@H]2[C@H](OC(C)=O)[C@@H](OC(C)=O)[C@H](Oc3ccc(C=O)cc3)O[C@@H]2COC(C)=O)[C@H](OC(C)=O)[C@@H](OC(C)=O)[C@H]1OC(C)=O | – | inactive | Activity [3]: inactive
O=Cc1ccc(O[C@@H]2OC[C@@H](OC(=O)c3ccccc3)[C@@H](OC(=O)c3ccccc3)[C@H]2OC(=O)c2ccccc2)cc1 | 14 µM | – | IC50 (Cholinesterase): 64.3 µM
CC(=O)OC[C@H]1O[C@@H](Oc2ccc(C=O)cc2)[C@H](OC(C)=O)[C@@H](OC(C)=O)[C@H]1OC(C)=O | 45.4 µM | inactive | –
O=Cc1ccc(O[C@@H]2OC[C@@H](OC(=O)c3ccccc3)[C@H](OC(=O)c3ccccc3)[C@H]2OC(=O)c2ccccc2)cc1 | 35 µM | inactive | –
CC(=O)OC[C@H]1O[C@@H](Oc2ccc(/C=N/NC(N)=S)cc2)[C@H](OC(C)=O)[C@@H](OC(C)=O)[C@@H]1OC(C)=O | 21.5 µM | inactive | –
